Consider 22 molecules from ChEMBL document CHEMBL1955735, “Tea catechins and flavonoids from the leaves of Camellia sinensis inhibit yeast alcohol dehydrogenase” (Bioorg Med Chem, 2012).

SMILES strings stand for the structures. Activity calls are given as the source filed them. The rule behind the calls is not given here.

In experiment [1] the test system is Radical scavenging activity. Description: Antioxidant activity assessed as DPPH radical scavenging activity after 30 mins by spectrophotometry. Type of experiment: functional. In a few lines:
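Microplate DPPH assay: 30 min incubation at room temperature, then absorbance read at 517 nm. IC50 is the concentration giving a 50% drop in absorbance relative to the DPPH control solution.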

A short description of experiment [2]: Inhibition of aldehyde dehydrogenase.
The nature of experiment [3]: Inhibition of Saccharomyces cerevisiae alcohol dehydrogenase measured every 5 mins for 2 hrs by spectrophotometry. In a few lines: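 Yeast ADH in a microplate. DMSO sample stocks were serially diluted in 10 mM PBS pH 7.4 and combined with ethanol (25% in PBS) and β-NAD⁺ (1.87 mM in PBS), both as added solutions. The mix was equilibrated 5 min at 24 °C, then ADH (1180 unit/L solution) was added and incubated 2 h at 24 °C. NADH was read at A340 every 5 min. IC50 was the concentration halving NADH versus the PBS control at 2 h. Run in triplicate, with disulfiram as positive control.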

Experiment [4] can be described thus: Activation of aldehyde dehydrogenase.

With `O=C(O[C@@H]1Cc2c(O)cc(O)cc2O[C@@H]1c1cc(O)c(O)c(O)c1)c1cc(O)c(O)c(O)c1` [EPIGALOCATECHIN GALLATE], the IC50 in experiment [1] turned out to be 8.3 µM; in experiment [3], 42.8 µM. Besides, the inhibition result in experiment [2] was “inactive”. Besides, the result in experiment [4] was inactive.
As to `O=C(/C=C\c1ccc(O)cc1)O[C@@H]1Cc2c(O)cc(O)cc2O[C@@H]1c1cc(O)c(O)c(O)c1`, the IC50 in experiment [1] worked out at 26.4 µM; in experiment [3] it was 22.1 µM. Also, the inhibition result in experiment [2] was “inactive”. The result in experiment [4] was inactive.
As for `Cn1c(=O)c2c(ncn2C)n(C)c1=O` [CAFFEINE], the IC50 in experiment [1] is above 100 µM; in experiment [3], 197 µM. For the same molecule, the inhibition entry in experiment [2] is “inactive”. Further, the result in experiment [4] was inactive.
For `C[C@@H]1O[C@@H](OC[C@H]2O[C@@H](Oc3c(-c4ccc(O)cc4)oc4cc(O)cc(O)c4c3=O)[C@H](O)[C@@H](O)[C@@H]2O)[C@H](O)[C@H](O)[C@H]1O` [NICOTIFLOROSIDE], the IC50 was above 100 µM in experiment [1] and 40.4 µM in experiment [3]. Moreover, the inhibition result in experiment [2] was “inactive”. Moreover, the result in experiment [4] was inactive.
Regarding `O=c1c(O[C@@H]2O[C@H](CO)[C@@H](O)[C@H](O)[C@H]2O)c(-c2cc(O)c(O)c(O)c2)oc2cc(O)cc(O)c12`, the IC50 in experiment [1] is 28 µM; in experiment [3], 19.9 µM. Besides, the inhibition result in experiment [2] was “inactive”. The result in experiment [4] was inactive.
As for `O=c1c(O[C@@H]2O[C@H](CO)[C@H](O)[C@H](O)[C@H]2O)c(-c2cc(O)c(O)c(O)c2)oc2cc(O)cc(O)c12`, the IC50 is 3.5 µM in experiment [1] and 18.2 µM in experiment [3]. In addition, in experiment [2], the inhibition entry was “inactive”. Besides, the outcome in experiment [4] was inactive.
For `Oc1cc(O)c2c(c1)O[C@H](c1ccc(O)c(O)c1)[C@@H](O)C2` [CIANIDANOL], the figures for the IC50 in experiment [1] and in experiment [3] were 4.3 µM and 21.1 µM, respectively. In experiment [2], the inhibition result was “inactive”. The result in experiment [4] was inactive.
Take `C[C@@H]1O[C@@H](OC[C@H]2O[C@@H](Oc3c(-c4ccc(O)c(O)c4)oc4cc(O)cc(O)c4c3=O)[C@H](O)[C@@H](O)[C@H]2O)[C@H](O)[C@H](O[C@@H]2O[C@H](CO)[C@@H](O)[C@H](O)[C@H]2O)[C@H]1O`: the values for the IC50 in experiment [1] and in experiment [3] were 30.1 µM and 41 µM, respectively. Further, the inhibition entry in experiment [2] is “inactive”. The result in experiment [4] was inactive.
As for `O=C(/C=C/c1ccc(O)cc1)O[C@@H]1Cc2c(O)cc(O)cc2O[C@@H]1c1cc(O)c(O)c(O)c1`, the IC50 in experiment [1] was 43.8 µM; in experiment [3], 8 µM. The inhibition result in experiment [2] is “inactive”. Besides, in experiment [4], the result was inactive.
Take `O=C(O[C@@H]1Cc2c(O)cc(O)cc2O[C@@H]1c1ccc(O)cc1)c1cc(O)c(O)c(O)c1`: the IC50 worked out at 2.8 µM in experiment [1] and 44.3 µM in experiment [3]. The inhibition result in experiment [2] is “inactive”. Besides, in experiment [4], the result was inactive.
As for `COc1cc(C(=O)O[C@@H]2Cc3c(O)cc(O)cc3O[C@@H]2c2ccc(O)c(O)c2)cc(O)c1O`, the IC50 in experiment [1] was 10.8 µM; in experiment [3] it was 44.1 µM. Besides, the inhibition result in experiment [2] is “inactive”. The result in experiment [4] was inactive.
Regarding `Oc1cc(O)c2c(c1)O[C@H](c1cc(O)c(O)c(O)c1)[C@H](O)C2` [EPIGALLOCATECHIN], the results for the IC50 in experiment [1] and in experiment [3] were 16.2 µM and 16.5 µM, respectively. Moreover, the inhibition result in experiment [2] was “inactive”. The outcome in experiment [4] was inactive.
Take `C[C@@H]1O[C@@H](OC[C@H]2O[C@@H](Oc3c(-c4ccc(O)cc4)oc4cc(O)cc(O)c4c3=O)[C@H](O)[C@@H](O)[C@H]2O)[C@H](O)[C@H](O[C@@H]2O[C@H](CO)[C@@H](O)[C@H](O)[C@H]2O)[C@H]1O`: the IC50 is above 100 µM in experiment [1] and 17.6 µM in experiment [3]. Moreover, the inhibition result in experiment [2] was “inactive”. Further, the result in experiment [4] was inactive.
For `C[C@@H]1O[C@@H](OC[C@H]2O[C@@H](Oc3c(-c4ccc(O)c(O)c4)oc4cc(O)cc(O)c4c3=O)[C@H](OC(=O)/C=C/c3ccc(O)cc3)[C@@H](O)[C@@H]2O)[C@H](O)[C@H](O[C@@H]2O[C@H](CO)[C@@H](O)[C@H](O)[C@H]2O)[C@H]1O` [CAMELLIQUERCETISIDE B], the IC50 is 22 µM in experiment [1] and 13.7 µM in experiment [3]. In experiment [2], the inhibition entry was “inactive”. Also, in experiment [4], the result was inactive.
Turning to `C[C@@H]1O[C@@H](OC[C@H]2O[C@@H](Oc3c(-c4ccc(O)c(O)c4)oc4cc(O)cc(O)c4c3=O)[C@H](OC(=O)/C=C/c3ccc(O)cc3)[C@@H](O[C@@H]3OC[C@H](O)[C@H](O)[C@H]3O)[C@@H]2O)[C@H](O)[C@H](O)[C@H]1O` [CAMELLIQUERCETISIDE C], the IC50 turned out to be 31.9 µM in experiment [1] and 46.7 µM in experiment [3]. Moreover, the inhibition entry in experiment [2] is “inactive”. The result in experiment [4] was inactive.
`C[C@@H]1O[C@@H](OC[C@H]2O[C@@H](Oc3c(-c4ccc(O)c(O)c4)oc4cc(O)cc(O)c4c3=O)[C@H](OC(=O)/C=C/c3ccc(O)cc3)[C@@H](O[C@@H]3OC[C@H](O)[C@H](O)[C@H]3O)[C@@H]2O)[C@H](O)[C@H](O[C@@H]2O[C@H](CO)[C@@H](O)[C@H](O)[C@H]2O)[C@H]1O` [CAMELLIQUERCETISIDE A]: the values for the IC50 in experiment [1] and in experiment [3] were 19.8 µM and 17.3 µM, respectively. The inhibition entry in experiment [2] was “inactive”. In addition, the result in experiment [4] was inactive.
`CCN(CC)C(=S)SSC(=S)N(CC)CC` [DISULFIRAM] came in with an IC50 in experiment [3] of 248 µM.
Take `C[C@@H]1O[C@@H](OC[C@H]2O[C@@H](Oc3c(-c4ccc(O)c(O)c4)oc4cc(O)cc(O)c4c3=O)[C@H](O)[C@@H](O)[C@@H]2O)[C@H](O)[C@H](O[C@@H]2O[C@H](CO)[C@@H](O)[C@H](O)[C@H]2O)[C@H]1O`: the values for the IC50 in experiment [1] and in experiment [3] were 7.7 µM and 19.7 µM, respectively. In addition, the inhibition result in experiment [2] was “inactive”. Also, the result in experiment [4] was inactive.
As to `O=C(O[C@@H]1Cc2c(O)cc(O)cc2O[C@@H]1c1ccc(O)c(O)c1)c1cc(O)c(O)c(O)c1` [EPICATECHIN GALLATE], the IC50 in experiment [1] was 1.5 µM; in experiment [3], 65.5 µM. The inhibition result in experiment [2] was “inactive”. Moreover, the outcome in experiment [4] was inactive.
`O=c1c(O[C@@H]2O[C@H](CO)[C@H](O)[C@H](O)[C@H]2O)c(-c2ccc(O)cc2)oc2cc(O)cc(O)c12` [TRIFOLIN]: the IC50 in experiment [1] is above 100 µM; in experiment [3], 70.3 µM. Also, the inhibition result in experiment [2] was “inactive”. The result in experiment [4] was inactive.
For the molecule `C[C@@H]1O[C@@H](OC[C@H]2O[C@@H](Oc3c(-c4ccc(O)c(O)c4)oc4cc(O)cc(O)c4c3=O)[C@H](OC(=O)/C=C/c3ccc(O)cc3)[C@@H](O)[C@@H]2O)[C@H](O)[C@H](O)[C@H]1O` [CAMELLIQUERCETISIDE D], the figures for the half-maximal inhibitory concentration (IC50) in experiment [1] and in experiment [3] were 29.2 µM and 41.5 µM, respectively. For the same molecule, the inhibition entry in experiment [2] is “inactive”. Besides, in experiment [4], the result was inactive.
In the case of `Cc1c(C)c2c(c(C)c1O)CC[C@@](C)(CCC[C@H](C)CCC[C@H](C)CCCC(C)C)O2` [ALPHA-TOCOPHEROL], the IC50 in experiment [1] is 11.4 µM.
